Measured values published in ChEMBL document CHEMBL1137365, “1,4,5,6-tetrahydropyrrolo[3,4-c]pyrazoles: identification of a potent Aurora kinase inhibitor with a favorable antitumor kinase inhibition profile” (J Med Chem, 2006).
Activity calls are given as the source filed them. No cut-off for these calls is given here.

Key:
HCT-116 [1] = experiment: Antiproliferative activity against HCT116 cells; format: functional, cell-based; conditions: Homo sapiens
Outline: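 HCT-116 human colon carcinoma cells; proliferation IC50 taken from dose-response curves, reported as the mean of at least three independent determinations.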

HCT-116 [2] = experiment: Cell cycle arrest in HCT116 cells by accumulation at G2/M phase; format: functional, cell-based; conditions: Homo sapiens
Aurora kinase A = biological target: T1, Aurora kinase A (Homo sapiens, UniProt O14965); experiment: Inhibition of Aurora A kinase
T1 sequence (O14965 whole entry): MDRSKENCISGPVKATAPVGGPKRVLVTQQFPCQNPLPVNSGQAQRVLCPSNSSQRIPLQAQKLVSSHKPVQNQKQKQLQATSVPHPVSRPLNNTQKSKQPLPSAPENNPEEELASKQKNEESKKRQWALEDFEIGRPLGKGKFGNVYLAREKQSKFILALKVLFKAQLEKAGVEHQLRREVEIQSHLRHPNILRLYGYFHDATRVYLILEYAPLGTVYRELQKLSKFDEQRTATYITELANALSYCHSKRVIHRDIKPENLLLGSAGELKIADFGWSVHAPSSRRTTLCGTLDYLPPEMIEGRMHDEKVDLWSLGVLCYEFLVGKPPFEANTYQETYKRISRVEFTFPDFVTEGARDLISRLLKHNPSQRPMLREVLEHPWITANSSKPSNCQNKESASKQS

Aurora kinase B = Aurora kinase B (Homo sapiens, UniProt Q96GD4); experiment: Inhibition of Aurora B kinase
Chain of Aurora kinase B (Q96GD4 whole entry): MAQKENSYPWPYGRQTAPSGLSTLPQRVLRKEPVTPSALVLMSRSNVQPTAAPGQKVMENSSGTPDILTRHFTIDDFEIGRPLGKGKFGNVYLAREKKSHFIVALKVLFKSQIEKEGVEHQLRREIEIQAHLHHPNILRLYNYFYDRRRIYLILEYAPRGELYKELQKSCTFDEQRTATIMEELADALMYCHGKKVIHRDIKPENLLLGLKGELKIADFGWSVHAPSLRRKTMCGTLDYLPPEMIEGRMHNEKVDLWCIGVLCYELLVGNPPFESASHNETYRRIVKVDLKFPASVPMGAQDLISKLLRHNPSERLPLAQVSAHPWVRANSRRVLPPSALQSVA
Outline: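 Biochemical Aurora-B kinase inhibition; IC50 reported as the mean of at least three individual determinations.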

[3] = Aqueous solubility at pH 5.5; format: physicochemical
Outline: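 Aqueous solubility measured on the hydrochloride salt at pH 5.5.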

HCT-116 [4] = experiment: Inhibition of histone h3 phosphorylation in HCT116 cells by Western blot analysis; format: functional, cell-based; conditions: Homo sapiens
Outline: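 HCT-116 cells probed by Western blot for histone H3 phosphorylated at serine 10. α-Tubulin antibody used as the loading control.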

HeLa = experiment: Antiproliferative activity against HeLa cells; format: functional, cell-based; conditions: Homo sapiens
MCF7 = experiment: Antiproliferative activity against MCF7 cells; format: functional, cell-based; conditions: Homo sapiens
Outline: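 IC50 taken from dose-response curves of cell proliferation; each reported value is the mean of three or more independent curves.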

HL-60 [5] = experiment: Body weight loss of SCID mouse xenografted with HL60 cells at 30 mg/kg, iv after 5 days; format: functional
A2780 = experiment: Antiproliferative activity against A2780 cells; format: functional, cell-based; conditions: Homo sapiens
HL-60 [6] = experiment: Antitumor activity against HL60 cells xenografted in SCID mouse at 7.5 to 30 mg/kg, iv after 5 days; format: functional; conditions: dose mg/kg 7.5-30
Outline: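 SCID mice carrying HL-60 human tumor xenografts. Dosed iv twice daily for 5 days (bid × 5) at 7.5 to 30 mg/kg. Tumor growth inhibition followed over time.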

[7] = biological target: Serine/threonine-protein kinase NIM1 (Homo sapiens, UniProt Q8IY84); experiment: Inhibition of NIM1
Chain of Serine/threonine-protein kinase NIM1 (Q8IY84 whole entry): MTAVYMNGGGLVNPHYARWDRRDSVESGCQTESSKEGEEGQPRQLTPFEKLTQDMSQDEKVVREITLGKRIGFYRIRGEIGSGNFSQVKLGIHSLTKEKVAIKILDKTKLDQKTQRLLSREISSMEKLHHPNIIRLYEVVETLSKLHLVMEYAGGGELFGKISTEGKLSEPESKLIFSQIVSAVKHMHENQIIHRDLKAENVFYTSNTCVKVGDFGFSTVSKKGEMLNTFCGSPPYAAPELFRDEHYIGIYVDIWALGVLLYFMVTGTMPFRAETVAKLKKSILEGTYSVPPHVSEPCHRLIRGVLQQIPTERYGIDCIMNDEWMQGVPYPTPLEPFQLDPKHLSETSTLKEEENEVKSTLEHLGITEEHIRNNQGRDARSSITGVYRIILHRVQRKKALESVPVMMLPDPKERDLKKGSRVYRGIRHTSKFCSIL

[8] = Volume of distribution in CD1 mouse at 10 mg/kg, iv; format: ADME, organism-based; design: dose 10 mg/kg, route intravenous; conditions: in vivo, read-out: Vss
Outline: (§1)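 Plasma levels followed up to 6 h post-dose. Parameters estimated individually for three mice (M1–M3) and reported as mean and SD.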

[9] = biological target: Vascular endothelial growth factor receptor 3 (Homo sapiens, UniProt P35916); experiment: Inhibition of VEGFR3
Chain of Vascular endothelial growth factor receptor 3 (P35916 whole entry): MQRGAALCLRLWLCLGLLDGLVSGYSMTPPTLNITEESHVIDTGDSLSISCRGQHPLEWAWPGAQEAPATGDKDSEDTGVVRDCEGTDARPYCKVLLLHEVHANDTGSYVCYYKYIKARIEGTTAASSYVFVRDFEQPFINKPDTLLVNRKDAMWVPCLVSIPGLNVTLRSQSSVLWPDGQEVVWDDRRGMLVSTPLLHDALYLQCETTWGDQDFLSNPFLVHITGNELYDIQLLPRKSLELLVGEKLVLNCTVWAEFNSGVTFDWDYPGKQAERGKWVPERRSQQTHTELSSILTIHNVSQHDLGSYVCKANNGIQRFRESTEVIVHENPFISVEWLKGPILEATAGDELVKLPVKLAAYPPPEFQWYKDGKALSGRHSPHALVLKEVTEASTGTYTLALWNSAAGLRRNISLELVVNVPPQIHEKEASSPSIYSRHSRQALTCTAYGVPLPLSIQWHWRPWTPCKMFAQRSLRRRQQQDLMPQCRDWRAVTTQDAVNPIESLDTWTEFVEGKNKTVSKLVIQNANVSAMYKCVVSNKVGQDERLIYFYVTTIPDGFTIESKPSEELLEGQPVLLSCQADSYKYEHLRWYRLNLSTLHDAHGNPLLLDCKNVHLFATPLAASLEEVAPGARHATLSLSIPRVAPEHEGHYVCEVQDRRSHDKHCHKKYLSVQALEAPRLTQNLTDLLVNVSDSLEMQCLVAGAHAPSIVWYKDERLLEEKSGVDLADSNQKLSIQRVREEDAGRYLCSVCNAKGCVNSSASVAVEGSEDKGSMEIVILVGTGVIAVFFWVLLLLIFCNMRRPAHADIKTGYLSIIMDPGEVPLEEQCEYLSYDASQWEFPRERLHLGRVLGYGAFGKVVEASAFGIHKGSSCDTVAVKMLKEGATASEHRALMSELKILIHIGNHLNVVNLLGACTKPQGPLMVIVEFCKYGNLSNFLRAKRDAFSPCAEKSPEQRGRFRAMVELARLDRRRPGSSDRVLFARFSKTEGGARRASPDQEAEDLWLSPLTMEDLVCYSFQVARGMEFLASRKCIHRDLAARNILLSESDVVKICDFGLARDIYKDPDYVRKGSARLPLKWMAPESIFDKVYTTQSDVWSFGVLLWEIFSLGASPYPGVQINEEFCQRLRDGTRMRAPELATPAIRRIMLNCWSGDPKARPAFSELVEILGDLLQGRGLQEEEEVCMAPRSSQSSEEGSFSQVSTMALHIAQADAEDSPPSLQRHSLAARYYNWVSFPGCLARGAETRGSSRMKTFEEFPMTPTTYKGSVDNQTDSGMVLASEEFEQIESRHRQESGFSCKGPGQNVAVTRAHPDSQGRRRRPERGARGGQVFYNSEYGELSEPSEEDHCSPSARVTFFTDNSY

Aurora kinase C = biological target: T2, Aurora kinase C (Homo sapiens, UniProt Q9UQB9); experiment: Inhibition of Aurora C kinase
T2 sequence (Q9UQB9 whole entry): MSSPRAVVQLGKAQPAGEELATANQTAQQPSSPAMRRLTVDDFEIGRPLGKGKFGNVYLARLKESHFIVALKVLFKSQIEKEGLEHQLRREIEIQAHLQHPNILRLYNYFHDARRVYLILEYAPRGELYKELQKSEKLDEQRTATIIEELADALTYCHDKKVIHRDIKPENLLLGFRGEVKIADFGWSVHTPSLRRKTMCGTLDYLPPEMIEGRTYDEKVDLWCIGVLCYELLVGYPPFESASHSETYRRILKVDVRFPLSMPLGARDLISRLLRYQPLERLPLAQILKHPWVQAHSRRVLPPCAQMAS

[10] = Terminal half life in CD1 mouse at 10 mg/kg, iv; format: ADME, organism-based; design: dose 10 mg/kg, route intravenous; conditions: in vivo, read-out: beta t1/2 (converted); outline: as §1
[11] = Cmax in CD1 mouse at 10 mg/kg, iv; format: ADME, organism-based; design: dose 10 mg/kg, route intravenous; conditions: in vivo; outline: as §1
[12] = Clearance in CD1 mouse at 10 mg/kg, iv; format: ADME, organism-based; design: dose 10 mg/kg, route intravenous; conditions: in vivo; outline: as §1
[13] = biological target: T3, Inhibitor of nuclear factor kappa-B kinase subunit beta (Homo sapiens, UniProt O14920); experiment: Inhibition of IKK2
T3 sequence (O14920 whole entry): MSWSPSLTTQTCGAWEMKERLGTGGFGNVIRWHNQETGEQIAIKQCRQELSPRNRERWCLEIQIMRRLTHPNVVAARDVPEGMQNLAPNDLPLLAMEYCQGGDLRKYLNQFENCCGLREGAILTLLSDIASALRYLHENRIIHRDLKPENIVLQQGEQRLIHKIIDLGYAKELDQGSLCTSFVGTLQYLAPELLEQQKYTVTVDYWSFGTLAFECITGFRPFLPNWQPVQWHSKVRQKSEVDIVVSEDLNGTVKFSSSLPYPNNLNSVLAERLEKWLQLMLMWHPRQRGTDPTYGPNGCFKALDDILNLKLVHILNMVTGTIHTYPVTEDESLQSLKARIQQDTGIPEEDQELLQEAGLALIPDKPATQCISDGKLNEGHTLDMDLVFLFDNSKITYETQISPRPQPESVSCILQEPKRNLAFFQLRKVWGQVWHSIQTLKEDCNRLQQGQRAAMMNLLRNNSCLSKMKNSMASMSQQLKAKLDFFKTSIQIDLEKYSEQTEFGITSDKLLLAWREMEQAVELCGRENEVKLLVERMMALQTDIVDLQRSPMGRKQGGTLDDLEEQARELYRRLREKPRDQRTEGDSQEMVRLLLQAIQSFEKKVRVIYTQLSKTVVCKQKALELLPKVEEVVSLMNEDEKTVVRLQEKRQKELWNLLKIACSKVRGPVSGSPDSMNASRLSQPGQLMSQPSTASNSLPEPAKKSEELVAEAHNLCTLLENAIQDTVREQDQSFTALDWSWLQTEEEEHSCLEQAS

[14] = biological target: T4, Tyrosine-protein kinase ZAP-70 (Homo sapiens, UniProt P43403); experiment: Inhibition of ZAP70
T4 sequence (P43403 whole entry): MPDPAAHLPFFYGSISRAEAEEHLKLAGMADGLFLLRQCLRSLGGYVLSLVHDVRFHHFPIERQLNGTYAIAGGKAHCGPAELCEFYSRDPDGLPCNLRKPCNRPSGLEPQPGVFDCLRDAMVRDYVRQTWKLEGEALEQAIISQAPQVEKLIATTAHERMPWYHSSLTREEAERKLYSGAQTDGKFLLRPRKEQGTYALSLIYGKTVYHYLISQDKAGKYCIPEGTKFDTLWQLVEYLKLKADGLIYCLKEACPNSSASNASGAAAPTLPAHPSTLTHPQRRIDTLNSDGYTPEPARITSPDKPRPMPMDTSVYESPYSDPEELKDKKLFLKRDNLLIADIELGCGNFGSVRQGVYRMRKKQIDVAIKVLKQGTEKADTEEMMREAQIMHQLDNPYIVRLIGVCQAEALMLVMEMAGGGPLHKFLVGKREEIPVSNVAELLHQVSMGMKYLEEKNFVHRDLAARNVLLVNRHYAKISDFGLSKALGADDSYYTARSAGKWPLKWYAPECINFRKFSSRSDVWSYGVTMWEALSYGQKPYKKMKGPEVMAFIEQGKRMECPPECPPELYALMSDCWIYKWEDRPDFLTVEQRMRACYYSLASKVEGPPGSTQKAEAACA

[15] = biological target: T5, Serine/threonine-protein kinase SULU (Caenorhabditis elegans, UniProt P46549); experiment: Inhibition of SULU
T5 sequence (P46549 whole entry): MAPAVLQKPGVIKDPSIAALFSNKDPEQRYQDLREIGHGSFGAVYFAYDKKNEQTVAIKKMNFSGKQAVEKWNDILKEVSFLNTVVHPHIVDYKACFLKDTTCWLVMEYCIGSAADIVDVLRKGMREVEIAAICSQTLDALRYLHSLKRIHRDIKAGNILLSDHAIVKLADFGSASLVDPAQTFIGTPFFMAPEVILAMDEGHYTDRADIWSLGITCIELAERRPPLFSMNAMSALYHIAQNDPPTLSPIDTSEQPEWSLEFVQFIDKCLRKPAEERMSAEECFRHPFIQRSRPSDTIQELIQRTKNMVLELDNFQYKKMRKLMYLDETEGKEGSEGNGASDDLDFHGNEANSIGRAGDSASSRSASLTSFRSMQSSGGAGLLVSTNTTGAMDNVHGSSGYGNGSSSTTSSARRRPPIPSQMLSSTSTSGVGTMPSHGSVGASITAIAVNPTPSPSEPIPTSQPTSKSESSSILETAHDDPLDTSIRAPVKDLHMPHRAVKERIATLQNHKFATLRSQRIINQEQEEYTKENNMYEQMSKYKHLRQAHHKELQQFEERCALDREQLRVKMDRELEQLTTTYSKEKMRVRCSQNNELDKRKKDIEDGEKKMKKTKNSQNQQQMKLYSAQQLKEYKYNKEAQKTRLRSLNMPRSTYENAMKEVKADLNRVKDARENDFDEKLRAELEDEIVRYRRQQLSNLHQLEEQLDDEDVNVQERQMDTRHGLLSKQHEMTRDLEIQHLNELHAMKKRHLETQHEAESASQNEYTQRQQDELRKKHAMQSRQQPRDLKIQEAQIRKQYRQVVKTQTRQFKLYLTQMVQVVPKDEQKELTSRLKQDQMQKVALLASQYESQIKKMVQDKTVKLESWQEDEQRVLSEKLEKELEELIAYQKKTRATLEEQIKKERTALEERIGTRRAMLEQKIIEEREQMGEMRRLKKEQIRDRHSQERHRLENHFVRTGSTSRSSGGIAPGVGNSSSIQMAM

[16] = biological target: T6, 3-phosphoinositide-dependent protein kinase 1 (Homo sapiens, UniProt O15530); experiment: Inhibition of PDK1
T6 sequence (O15530 whole entry): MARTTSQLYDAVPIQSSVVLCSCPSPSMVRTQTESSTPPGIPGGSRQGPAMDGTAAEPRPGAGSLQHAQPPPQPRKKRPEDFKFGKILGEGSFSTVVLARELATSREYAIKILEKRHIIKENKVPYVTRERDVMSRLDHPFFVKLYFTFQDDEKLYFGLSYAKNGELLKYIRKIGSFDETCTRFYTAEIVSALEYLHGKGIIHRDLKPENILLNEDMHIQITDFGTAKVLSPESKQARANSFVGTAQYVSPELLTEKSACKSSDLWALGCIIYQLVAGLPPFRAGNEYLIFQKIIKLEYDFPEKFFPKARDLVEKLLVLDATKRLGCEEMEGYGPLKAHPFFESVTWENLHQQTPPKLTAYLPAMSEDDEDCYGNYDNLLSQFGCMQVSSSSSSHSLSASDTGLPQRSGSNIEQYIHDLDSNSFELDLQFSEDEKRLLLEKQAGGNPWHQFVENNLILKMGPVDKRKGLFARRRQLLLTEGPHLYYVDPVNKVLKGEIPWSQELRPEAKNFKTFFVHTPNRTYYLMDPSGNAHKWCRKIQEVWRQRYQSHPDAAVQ

[17] = AUC in CD1 mouse at 10 mg/kg, iv; format: ADME, organism-based; design: dose 10 mg/kg, route intravenous; conditions: plasma; outline: as §1

| SMILES | IC50 (HCT-116 [1]) [nM] | EC50 (HCT-116 [2]) [nM] | IC50 (Aurora kinase A) [nM] | IC50 (Aurora kinase B) [nM] | other results |
| --- | --- | --- | --- | --- | --- |
| CN1CCN(c2ccc(C(=O)Nc3n[nH]c4c3CN(C(=O)Cc3ccccc3)C4)cc2)CC1 | 220 | 500 | 130 |  |  |
| C[C@H](C(=O)N1Cc2n[nH]c(NC(=O)c3ccc(N4CCN(C)CC4)cc3)c2C1)c1ccccc1 |  |  | 452 | 1210 |  |
| CN1CCN(c2ccc(C(=O)Nc3n[nH]c4c3CN(C(=O)[C@H](F)c3ccccc3)C4)cc2)CC1 | 50 | 110 | 9 | 300 |  |
| CN1CCN(c2ccc(C(=O)Nc3n[nH]c4c3CN(C(=O)[C@H](O)c3ccccc3)C4)cc2)CC1 | 97 | > 200 | 6 | 48 |  |
| C[C@@H](C(=O)N1Cc2[nH]nc(NC(=O)c3ccc(N4CCN(C)CC4)cc3)c2C1)c1ccccc1 | 21 | 100 | 24 | 99 |  |
| CO[C@@H](C(=O)N1Cc2n[nH]c(NC(=O)c3ccc(N4CCN(C)CC4)cc3)c2C1)c1ccccc1.Cl |  |  |  |  | solubility [3]: > 15 mg/mL |
| CO[C@@H](C(=O)N1Cc2[nH]nc(NC(=O)c3ccc(N4CCN(C)CC4)cc3)c2C1)c1ccccc1 [DANUSERTIB] | 31 | 80 |  |  | Activity (HCT-116 [4]): Active; IC50 (HeLa): 140 nM; IC50 (MCF7): 80 nM; Activity (HL-60 [5]): 16%; IC50 (A2780): 28 nM; TGI (HL-60 [6]): 98% |
| CO[C@@H](C(=O)N1Cc2n[nH]c(NC(=O)c3ccc(N4CCN(C)CC4)cc3)c2C1)c1ccccc1 [DANUSERTIB] |  |  |  |  | IC50 [7]: > 10000 nM; Vd [8]: 3.7 L/kg; IC50 [9]: 161 nM; IC50 (Aurora kinase C): 61 nM; half-life [10]: 1.4 h; Cmax [11]: 9.6 µM; clearance [12]: 60 mL/min/kg; IC50 [13]: > 10000 nM; IC50 [14]: > 10000 nM; IC50 [15]: > 10000 nM; IC50 [16]: > 10000 nM; AUC [17]: 6.5 µM·h |
